Assay results from publication PMC3445631 (Bioorganic & medicinal chemistry letters, 2012).

Assays:
hCB2 = hCB2 (Homo sapiens, UniProt P34972); assay: Photolabeling of hCB2; format: binding
mCB2 receptor = mCB2 receptor (Mus musculus, UniProt P47936); assay: Photolabeling of mCB2; format: binding; conditions: HEK293 cell membranes expressing mCB2, photoactivated
Procedure, shortened: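 Compound-free membranes were run in parallel as control. Incubated 30 min at 37°C, then UV-irradiated at 365 nm for 1 h on ice. Washed with 1% BSA TME, then plain TME. Followed by [3H]CP-55940 saturation binding.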

mCB2 receptor, sequence (P47936 whole entry): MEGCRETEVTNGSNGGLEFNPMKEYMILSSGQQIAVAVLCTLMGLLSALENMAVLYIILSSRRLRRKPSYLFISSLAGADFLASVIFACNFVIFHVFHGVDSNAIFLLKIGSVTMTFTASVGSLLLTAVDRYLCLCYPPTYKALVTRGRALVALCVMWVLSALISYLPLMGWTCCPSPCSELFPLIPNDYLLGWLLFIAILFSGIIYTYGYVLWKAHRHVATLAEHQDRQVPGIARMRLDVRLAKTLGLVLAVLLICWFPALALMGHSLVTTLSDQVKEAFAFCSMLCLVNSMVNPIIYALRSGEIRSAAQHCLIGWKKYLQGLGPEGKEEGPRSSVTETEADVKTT
hCB2, sequence (P34972 whole entry): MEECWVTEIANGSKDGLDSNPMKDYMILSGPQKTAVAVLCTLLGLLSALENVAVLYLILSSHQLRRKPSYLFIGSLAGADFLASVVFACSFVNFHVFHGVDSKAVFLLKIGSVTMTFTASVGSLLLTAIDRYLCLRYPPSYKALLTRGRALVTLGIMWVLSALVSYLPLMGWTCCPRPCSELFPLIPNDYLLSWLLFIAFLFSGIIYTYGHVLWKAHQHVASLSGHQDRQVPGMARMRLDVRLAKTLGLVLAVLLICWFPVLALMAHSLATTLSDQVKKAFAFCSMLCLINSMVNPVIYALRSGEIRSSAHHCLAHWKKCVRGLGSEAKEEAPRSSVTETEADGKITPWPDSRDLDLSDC

| Structure (SMILES) | extent of labeling of hCB2 (hCB2) [%] | ability to photolabel the mCB2 receptor (mCB2 receptor) |
| --- | --- | --- |
| CC1(C)Oc2cc(C(=O)c3cccc(C(F)(F)F)c3)cc(O)c2[C@@H]2C[C@H](O)CC[C@H]21 [Compound 49] | 30 | also labeled, however, less effectively |
| CC1(C)Oc2cc(C(=O)c3c[nH]c4ccccc34)cc(O)c2[C@@H]2C[C@H](O)CC[C@H]21 [Compound 50] | – | failed to label mCB2 |
